# Laboratory results reported in ChEMBL document CHEMBL4017470, “One drug for two targets: Biological evaluation of antiretroviral agents endowed with antiproliferative activity” (Bioorg Med Chem Lett, 2017).
# System: HT-29
# Experiment: Down regulation of hTERT expression in human HT-29 cells assessed as hTERT expression level at 1 uM after 48 hrs by RT-qPCR analysis relative to control
# Format: functional
# Settings: not given
# Procedure, shortened: (§1)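 HT-29 cells were incubated 48 h with compound, with DMSO as the vehicle control and resveratrol as the positive control. Total RNA was extracted, reverse-transcribed to cDNA, and hTERT or c-Myc quantified by RT-qPCR. Expression was normalized to β-actin and given as % of the DMSO control (100%). At least three measurements per case; mean ± SEM; one-sample t-test.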
row,Compound,Activity [%]
1,O=C1/C(=C/c2ccc(-c3cc(C(F)(F)F)ccc3Cl)o2)SC(=S)N1Cc1ccc(F)cc1,37
2,O=C1N=C(Nc2ccc(F)c(Cl)c2)S/C1=C\c1ccc(-c2ccc(C(=O)O)c(O)c2)o1,53
3,Oc1ccc(/C=C/c2cc(O)cc(O)c2)cc1 [RESVERATROL],28
4,O=C1N=C(N2CCOCC2)S/C1=C\c1ccc(-c2ccc(C(=O)O)c(O)c2)o1,51

# System: HT-29
# Experiment: Down regulation of hTERT expression in human HT-29 cells assessed as hTERT expression level at 20 uM after 48 hrs by RT-qPCR analysis relative to control
# Format: functional
# Settings: not given
# Procedure, shortened: as §1
row,Compound,Activity [%]
1,CCc1ccc(CCNC2=NC(=O)/C(=C/c3ccc(-c4ccc(C(=O)O)c(O)c4)o3)S2)cc1,56

# System: HT-29
# Experiment: Down regulation of c-Myc expression in human HT-29 cells assessed as c-Myc expression level at 1 uM after 48 hrs by RT-qPCR analysis relative to control
# Format: functional
# Settings: not given
# Procedure, shortened: as §1
row,Compound,Activity [%]
1,O=C1/C(=C/c2ccc(-c3cc(C(F)(F)F)ccc3Cl)o2)SC(=S)N1Cc1ccc(F)cc1,69
2,O=C1N=C(Nc2ccc(F)c(Cl)c2)S/C1=C\c1ccc(-c2ccc(C(=O)O)c(O)c2)o1,60
3,Oc1ccc(/C=C/c2cc(O)cc(O)c2)cc1 [RESVERATROL],47
4,O=C1N=C(N2CCOCC2)S/C1=C\c1ccc(-c2ccc(C(=O)O)c(O)c2)o1,60

# System: HT-29
# Experiment: Down regulation of c-Myc expression in human HT-29 cells assessed as c-Myc expression level at 20 uM after 48 hrs by RT-qPCR analysis relative to control
# Format: functional
# Settings: not given
# Procedure, shortened: as §1
row,Compound,Activity [%]
1,CCc1ccc(CCNC2=NC(=O)/C(=C/c3ccc(-c4ccc(C(=O)O)c(O)c4)o3)S2)cc1,67

# System: Human immunodeficiency virus 1
# Experiment: Antiviral activity against HIV-1 NL4.3 infected in human TZM-b1 cells pretreated for 1 hr followed by viral infection measured after 2 days by CPRG assay
# Format: functional, cell-based
# Settings: Human immunodeficiency virus 1, NL4.3, TZM-b1
row,Compound,IC50 [µM]
1,O=C1/C(=C/c2ccc(-c3cc(C(F)(F)F)ccc3Cl)o2)SC(=S)N1Cc1ccc(F)cc1,17.3
2,O=C1N=C(Nc2ccc(F)c(Cl)c2)S/C1=C\c1ccc(-c2ccc(C(=O)O)c(O)c2)o1,1
3,O=C1N=C(NCCc2ccc(Cl)c(Cl)c2)S/C1=C\c1ccc(-c2ccc(C(=O)O)c(O)c2)o1,1.8
4,O=C1N=C(N2CCOCC2)S/C1=C\c1ccc(-c2ccc(C(=O)O)c(O)c2)o1,13.4
5,CCc1ccc(CCNC2=NC(=O)/C(=C/c3ccc(-c4ccc(C(=O)O)c(O)c4)o3)S2)cc1,1

# System: not listed separately
# Experiment: Cytotoxicity against human TZM-b1 cells by XTT assay
# Format: cell-based
# Settings: read-out: LD50 (the source's name)
row,Compound,CC50 [µM]
1,O=C1/C(=C/c2ccc(-c3cc(C(F)(F)F)ccc3Cl)o2)SC(=S)N1Cc1ccc(F)cc1,> 50
2,O=C1N=C(Nc2ccc(F)c(Cl)c2)S/C1=C\c1ccc(-c2ccc(C(=O)O)c(O)c2)o1,> 50
3,O=C1N=C(NCCc2ccc(Cl)c(Cl)c2)S/C1=C\c1ccc(-c2ccc(C(=O)O)c(O)c2)o1,> 50
4,O=C1N=C(N2CCOCC2)S/C1=C\c1ccc(-c2ccc(C(=O)O)c(O)c2)o1,> 50
5,CCc1ccc(CCNC2=NC(=O)/C(=C/c3ccc(-c4ccc(C(=O)O)c(O)c4)o3)S2)cc1,> 50

# System: not listed separately
# Experiment: Selectivity index, ratio of IC50 for HEK293 cells to IC50 for human HT-29 cells
# Format: functional
# Settings: not given
row,Compound,Ratio IC50
1,O=C1/C(=C/c2ccc(-c3cc(C(F)(F)F)ccc3Cl)o2)SC(=S)N1Cc1ccc(F)cc1,0.52
2,O=C1N=C(Nc2ccc(F)c(Cl)c2)S/C1=C\c1ccc(-c2ccc(C(=O)O)c(O)c2)o1,10.91
3,O=C1N=C(N2CCOCC2)S/C1=C\c1ccc(-c2ccc(C(=O)O)c(O)c2)o1,23.04
4,CCc1ccc(CCNC2=NC(=O)/C(=C/c3ccc(-c4ccc(C(=O)O)c(O)c4)o3)S2)cc1,0.13

# System: HT-29
# Experiment: Growth inhibition of human HT-29 cells after 2 days by MTT assay
# Format: functional, cell-based
# Settings: HT-29, 48 h
row,Compound,IC50 [µM]
1,O=C1/C(=C/c2ccc(-c3cc(C(F)(F)F)ccc3Cl)o2)SC(=S)N1Cc1ccc(F)cc1,4.6
2,O=C1N=C(Nc2ccc(F)c(Cl)c2)S/C1=C\c1ccc(-c2ccc(C(=O)O)c(O)c2)o1,1.1
3,Oc1ccc(/C=C/c2cc(O)cc(O)c2)cc1 [RESVERATROL],137
4,O=C1N=C(NCCc2ccc(Cl)c(Cl)c2)S/C1=C\c1ccc(-c2ccc(C(=O)O)c(O)c2)o1,> 100
5,O=C1N=C(N2CCOCC2)S/C1=C\c1ccc(-c2ccc(C(=O)O)c(O)c2)o1,2.3
6,CCc1ccc(CCNC2=NC(=O)/C(=C/c3ccc(-c4ccc(C(=O)O)c(O)c4)o3)S2)cc1,26

# System: MCF7
# Experiment: Growth inhibition of human MCF7 cells after 2 days by MTT assay
# Format: functional, cell-based
# Settings: MCF7, 48 h
row,Compound,IC50 [µM]
1,O=C1/C(=C/c2ccc(-c3cc(C(F)(F)F)ccc3Cl)o2)SC(=S)N1Cc1ccc(F)cc1,1.2
2,O=C1N=C(Nc2ccc(F)c(Cl)c2)S/C1=C\c1ccc(-c2ccc(C(=O)O)c(O)c2)o1,13
3,Oc1ccc(/C=C/c2cc(O)cc(O)c2)cc1 [RESVERATROL],34
4,O=C1N=C(NCCc2ccc(Cl)c(Cl)c2)S/C1=C\c1ccc(-c2ccc(C(=O)O)c(O)c2)o1,> 100
5,O=C1N=C(N2CCOCC2)S/C1=C\c1ccc(-c2ccc(C(=O)O)c(O)c2)o1,21
6,CCc1ccc(CCNC2=NC(=O)/C(=C/c3ccc(-c4ccc(C(=O)O)c(O)c4)o3)S2)cc1,4.5

# System: Ramos
# Experiment: Growth inhibition of human Ramos cells after 2 days by MTT assay
# Format: functional, cell-based
# Settings: 48 h
row,Compound,IC50 [µM]
1,O=C1/C(=C/c2ccc(-c3cc(C(F)(F)F)ccc3Cl)o2)SC(=S)N1Cc1ccc(F)cc1,4.1
2,O=C1N=C(Nc2ccc(F)c(Cl)c2)S/C1=C\c1ccc(-c2ccc(C(=O)O)c(O)c2)o1,3.1
3,Oc1ccc(/C=C/c2cc(O)cc(O)c2)cc1 [RESVERATROL],37
4,O=C1N=C(NCCc2ccc(Cl)c(Cl)c2)S/C1=C\c1ccc(-c2ccc(C(=O)O)c(O)c2)o1,> 100
5,O=C1N=C(N2CCOCC2)S/C1=C\c1ccc(-c2ccc(C(=O)O)c(O)c2)o1,3.14
6,CCc1ccc(CCNC2=NC(=O)/C(=C/c3ccc(-c4ccc(C(=O)O)c(O)c4)o3)S2)cc1,37

# System: HEK293
# Experiment: Growth inhibition of HEK293 cells after 2 days by MTT assay
# Format: cell-based
# Settings: Homo sapiens, HEK293, 48 h
row,Compound,IC50 [µM]
1,O=C1/C(=C/c2ccc(-c3cc(C(F)(F)F)ccc3Cl)o2)SC(=S)N1Cc1ccc(F)cc1,2.4
2,O=C1N=C(Nc2ccc(F)c(Cl)c2)S/C1=C\c1ccc(-c2ccc(C(=O)O)c(O)c2)o1,12
3,Oc1ccc(/C=C/c2cc(O)cc(O)c2)cc1 [RESVERATROL],17
4,O=C1N=C(NCCc2ccc(Cl)c(Cl)c2)S/C1=C\c1ccc(-c2ccc(C(=O)O)c(O)c2)o1,> 100
5,O=C1N=C(N2CCOCC2)S/C1=C\c1ccc(-c2ccc(C(=O)O)c(O)c2)o1,53
6,CCc1ccc(CCNC2=NC(=O)/C(=C/c3ccc(-c4ccc(C(=O)O)c(O)c4)o3)S2)cc1,3.4

# System: not listed separately
# Experiment: Growth inhibition of BAEC after 2 days by MTT assay
# Format: cell-based
# Settings: Bos taurus, 48 h
row,Compound,IC50 [µM]
1,O=C1/C(=C/c2ccc(-c3cc(C(F)(F)F)ccc3Cl)o2)SC(=S)N1Cc1ccc(F)cc1,2.2
2,O=C1N=C(Nc2ccc(F)c(Cl)c2)S/C1=C\c1ccc(-c2ccc(C(=O)O)c(O)c2)o1,25
3,Oc1ccc(/C=C/c2cc(O)cc(O)c2)cc1 [RESVERATROL],57
4,O=C1N=C(NCCc2ccc(Cl)c(Cl)c2)S/C1=C\c1ccc(-c2ccc(C(=O)O)c(O)c2)o1,> 100
5,O=C1N=C(N2CCOCC2)S/C1=C\c1ccc(-c2ccc(C(=O)O)c(O)c2)o1,76
6,CCc1ccc(CCNC2=NC(=O)/C(=C/c3ccc(-c4ccc(C(=O)O)c(O)c4)o3)S2)cc1,20

# System: not listed separately
# Experiment: Selectivity index, ratio of IC50 for HEK293 cells to IC50 for human MCF7 cells
# Format: functional
# Settings: not given
row,Compound,Ratio IC50
1,O=C1/C(=C/c2ccc(-c3cc(C(F)(F)F)ccc3Cl)o2)SC(=S)N1Cc1ccc(F)cc1,2
2,O=C1N=C(Nc2ccc(F)c(Cl)c2)S/C1=C\c1ccc(-c2ccc(C(=O)O)c(O)c2)o1,0.92
3,O=C1N=C(N2CCOCC2)S/C1=C\c1ccc(-c2ccc(C(=O)O)c(O)c2)o1,2.52
4,CCc1ccc(CCNC2=NC(=O)/C(=C/c3ccc(-c4ccc(C(=O)O)c(O)c4)o3)S2)cc1,0.76

# System: not listed separately
# Experiment: Selectivity index, ratio of IC50 for BAEC cells to IC50 for human HT-29 cells
# Format: functional
# Settings: not given
row,Compound,Ratio IC50
1,O=C1/C(=C/c2ccc(-c3cc(C(F)(F)F)ccc3Cl)o2)SC(=S)N1Cc1ccc(F)cc1,0.48
2,O=C1N=C(Nc2ccc(F)c(Cl)c2)S/C1=C\c1ccc(-c2ccc(C(=O)O)c(O)c2)o1,22.72
3,O=C1N=C(N2CCOCC2)S/C1=C\c1ccc(-c2ccc(C(=O)O)c(O)c2)o1,33.04
4,CCc1ccc(CCNC2=NC(=O)/C(=C/c3ccc(-c4ccc(C(=O)O)c(O)c4)o3)S2)cc1,0.77

# System: not listed separately
# Experiment: Selectivity index, ratio of IC50 for BAEC cells to IC50 for human MCF7 cells
# Format: functional
# Settings: not given
row,Compound,Ratio IC50
1,O=C1/C(=C/c2ccc(-c3cc(C(F)(F)F)ccc3Cl)o2)SC(=S)N1Cc1ccc(F)cc1,1.83
2,O=C1N=C(Nc2ccc(F)c(Cl)c2)S/C1=C\c1ccc(-c2ccc(C(=O)O)c(O)c2)o1,1.92
3,O=C1N=C(N2CCOCC2)S/C1=C\c1ccc(-c2ccc(C(=O)O)c(O)c2)o1,3.62
4,CCc1ccc(CCNC2=NC(=O)/C(=C/c3ccc(-c4ccc(C(=O)O)c(O)c4)o3)S2)cc1,4.44

# System: not listed separately
# Experiment: Selectivity index, ratio of IC50 for HEK293 cells to IC50 for human Ramos cells
# Format: functional
# Settings: not given
row,Compound,Ratio IC50
1,O=C1/C(=C/c2ccc(-c3cc(C(F)(F)F)ccc3Cl)o2)SC(=S)N1Cc1ccc(F)cc1,0.59
2,O=C1N=C(Nc2ccc(F)c(Cl)c2)S/C1=C\c1ccc(-c2ccc(C(=O)O)c(O)c2)o1,3.9
3,O=C1N=C(N2CCOCC2)S/C1=C\c1ccc(-c2ccc(C(=O)O)c(O)c2)o1,16.9
4,CCc1ccc(CCNC2=NC(=O)/C(=C/c3ccc(-c4ccc(C(=O)O)c(O)c4)o3)S2)cc1,0.09

# System: not listed separately
# Experiment: Selectivity index, ratio of IC50 for BAEC cells to IC50 for human Ramos cells
# Format: functional
# Settings: not given
row,Compound,Ratio IC50
1,O=C1/C(=C/c2ccc(-c3cc(C(F)(F)F)ccc3Cl)o2)SC(=S)N1Cc1ccc(F)cc1,0.53
2,O=C1N=C(Nc2ccc(F)c(Cl)c2)S/C1=C\c1ccc(-c2ccc(C(=O)O)c(O)c2)o1,8
3,O=C1N=C(N2CCOCC2)S/C1=C\c1ccc(-c2ccc(C(=O)O)c(O)c2)o1,24.2
4,CCc1ccc(CCNC2=NC(=O)/C(=C/c3ccc(-c4ccc(C(=O)O)c(O)c4)o3)S2)cc1,0.54

# System: not listed separately
# Experiment: Apparent permeability of the compound in phosphate buffer at pH 7.4 by PAMPA
# Format: physicochemical
# Settings: not given
row,Compound,Papp [×10⁻⁶ cm/s]
1,O=C1N=C(Nc2ccc(F)c(Cl)c2)S/C1=C\c1ccc(-c2ccc(C(=O)O)c(O)c2)o1,1.58
2,O=C1N=C(N2CCOCC2)S/C1=C\c1ccc(-c2ccc(C(=O)O)c(O)c2)o1,1.28

# System: not listed separately
# Experiment: Aqueous solubility of the compound in water at 1 mg after 24 to 36 hrs by LC-MS/MS analysis
# Format: physicochemical
# Settings: not given
row,Compound,solubility [µM]
1,O=C1N=C(Nc2ccc(F)c(Cl)c2)S/C1=C\c1ccc(-c2ccc(C(=O)O)c(O)c2)o1,11.8
2,O=C1N=C(N2CCOCC2)S/C1=C\c1ccc(-c2ccc(C(=O)O)c(O)c2)o1,9.7

# System: not listed separately
# Experiment: Metabolic stability in human liver microsomes at 50 uM measured after 60 mins in presence of NADPH generating system by LC-UV-MS method
# Format: ADME, microsome
# Settings: read-out: Stability
row,Compound,"remaining at 1 h, 50 µM [%]"
1,O=C1N=C(Nc2ccc(F)c(Cl)c2)S/C1=C\c1ccc(-c2ccc(C(=O)O)c(O)c2)o1,99.1
2,O=C1N=C(N2CCOCC2)S/C1=C\c1ccc(-c2ccc(C(=O)O)c(O)c2)o1,98.7
